Assay outcomes deposited in PubChem by Broad Institute.
SR-BI uptake up = activators of SR-BI mediated DiI-HDL uptake, primary screen, ldlA[mSR-BI] CHO cells, DiI fluorescence | 3 h; 100 = double the neutral-control signal | activation, % at 12.5 µM | 320,000 compounds, 0.096% hits | AID 504775, 2011;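 active = mean replicate activation of at least 60% and every replicate at or above 60%; inconclusive = mean or all-replicate condition met, but not both; inactive = mean below 60% and not all replicates reaching 60%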
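System: CHO ldlA[mSR-BI] cells / Medium: HEPES-buffered (25 mM, pH 7.4) F12 plus 0.5% BSA / Probe or stimulus: labelled HDL, 10 µg/mL / Doses: single compound concentration, delivered by pin transfer / Schedule: 3 h, 37 °C / Measured by: DiI fluorescence, bottom read / Measure: cell-associated DiI fluorescence as measure of HDL uptake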
Rtt109 HAT inh = inhibitors of C. albicans Rtt109/Vps75 HAT, primary screen, biochemical, ThioGlo CoA-SH fluorescence, plate reader. Histone acetyltransferase RTT109 (Candida albicans (strain SC5314 / ATCC MYA-2876)), …. purified Rtt109/Vps75, 4 h. inhibition, % at 34.9 µM. 330,000 compounds, 0.16% hits. AID 540336, 2011;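 active = inhibition of at least 50% in every replicate; inconclusive = best replicate reaches 50% inhibition but some replicates fall short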
PglD inh = C. jejuni PglD acetyltransferase inhibitors, primary screen, biochemical, DTNB colorimetric, single point | inhibition, % at 12.5 µM | AID 602405, 2012 | 360,000 compounds, 0.098% hits | UDP-N-acetylbacillosamine N-acetyltransferase PglD (Campylobacter jejuni) | purified PglD enzyme, DTNB colorimetric CoA detection; in the data active = inhibition above about 16%, passing the limit was not always enough; inconclusive = no clear call, values can overlap the other calls
Env fusion inh = inhibitors of HIV-1 Env-driven cell-cell fusion, primary screen, HeLa-JRFL effector, CEM21 target cells, luciferase | inhibition, % at 12.3 µM | 360,000 compounds, 1.1% hits;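 active = mean replicate inhibition score of at least 50 and every replicate individually at or above 50; inconclusive = only one of the two criteria met; inactive = mean below 50 and not all replicates reaching 50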
SR-BI HDL uptake = inhibitors of SR-BI mediated HDL lipid uptake, primary screen, ldlA[mSR-BI] cells, fluorescence, single point; 320,000 compounds, 0.96% hits; AID 488896, 2010; ldlA[mSR-BI] CHO cells, DiI-HDL uptake fluorescence, 3 h; inhibition, % at 12.5 µM; Scavenger receptor class B member 1 (Mus musculus), Q61009;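 active = mean replicate inhibition of at least 70% and a set share of replicates each scoring 70 or more; inconclusive = meets just one of the two criteria; inactive = fails both criteria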
Target sequence (Q61009 whole entry, looked up): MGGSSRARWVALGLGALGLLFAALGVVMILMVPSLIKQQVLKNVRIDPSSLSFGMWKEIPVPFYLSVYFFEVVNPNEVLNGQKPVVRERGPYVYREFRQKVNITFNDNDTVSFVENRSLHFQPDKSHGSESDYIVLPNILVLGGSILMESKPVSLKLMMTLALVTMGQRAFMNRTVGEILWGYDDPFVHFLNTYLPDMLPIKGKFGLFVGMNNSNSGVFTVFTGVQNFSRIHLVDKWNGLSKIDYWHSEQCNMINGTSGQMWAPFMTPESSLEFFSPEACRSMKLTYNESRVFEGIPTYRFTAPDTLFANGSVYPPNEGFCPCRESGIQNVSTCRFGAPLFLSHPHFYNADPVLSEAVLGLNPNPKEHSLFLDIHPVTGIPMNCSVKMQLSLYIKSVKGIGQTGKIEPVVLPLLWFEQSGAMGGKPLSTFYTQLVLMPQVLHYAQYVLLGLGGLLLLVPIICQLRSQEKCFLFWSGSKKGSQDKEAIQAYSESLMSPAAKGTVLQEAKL
N-glyco inh = increase of ERlucT glycosylation luciferase signal, primary screen, N-linked glycosylation inhibitor project, D54 ERlucT cells, luminescence, set 2 | D54 ERlucT glycosylation luciferase reporter, 24 h; percent of 100 nM tunicamycin response | 360,000 compounds, 0.23% hits | reporter increase, % at 12.5 µM;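 active = mean luciferase reporter signal, scaled so untreated is 0 and the glycosylation-blocking control 100, at or above a set limit in every replicate; inconclusive = mean reaches the limit but not every replicate does; inactive = mean below the limit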;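 also: luciferase carries N-glycosylation sites so blocking glycosylation raises the light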
Numbers stand for hits; 0 = inactive; ? = inconclusive; - = not tested or not shown; [ ] = another dose, or the depositor's remark. The list is not random: actives were taken first. Their share in the collection is about 1.9%.

SMILES	SR-BI uptake up	Rtt109 HAT inh	PglD inh	Env fusion inh	SR-BI HDL uptake	N-glyco inh
O=C(NC(=S)NNC(=O)c1ccccc1O)c1cccc([N+](=O)[O-])c1	0	0	0	0	109	0
O=C(N/N=C/c1ccccc1C(=O)O)c1cccc(S(=O)(=O)N2CCOCC2)c1	0	0	0	0	0	0
O=C1c2ccccc2C(=O)c2c(Nc3ccc(CCO)cc3)ccc(O)c21	0	0	0	0	93.3	0
CC(C)CC(COCc1cccc(C(F)(F)F)c1)N1CCN(C(=O)c2cccc(C(F)(F)F)c2)CCC1=O (stereo not given)	0	0	0	66.7	0	0
N#CCCN(C(=O)CN1CCN(S(=O)(=O)c2ccc3c(c2)OCCO3)CC1)c1ccc(F)cc1	0	0	0	0	0	0
CC(=O)c1c(C)[nH]c(C(=O)OCc2csc(CC(=O)Nc3ccccc3C)n2)c1C	0	0	0	0	73	0
CCS(=O)(=O)c1ccc(N=Nc2ccc(O)c3ncccc23)c(OC)c1	0	0	-	66	0	0
C[C@@H]1CN([C@@H](C)CO)S(=O)(=O)c2ccc(C#C[C@@H](C)O)cc2O[C@@H]1CN(C)CC1CCOCC1	-	-	0	0	-	-
CC(=O)C1=C(O)C(=O)N(c2ccc(F)cc2)C1c1ccc(C)cc1 (stereo not given)	0	0	0	0	0	0
O=C(N/N=C/c1ccc[nH]1)c1cc(-c2ccc(Cl)cc2)nc2ccccc12	0	0	-	0	92.7	0
FC(F)(F)c1nnc2c(Sc3ccc(Cl)cc3)nc3ccccc3n12	0	0	-	0	0	30
CC(C)Cc1nc(N2CCN(C(=O)c3ccccc3)CC2)c(C#N)c2c1CCC2	0	0	0	0	0	0
COc1cccc(/C=N/Nc2ncnc(N)c2[N+](=O)[O-])c1OC	0	0	0	-	0	0
O=C(N[C@@H]1CC[C@@H](CCNC(=O)C2CC2)O[C@@H]1CO)c1ccncc1	-	-	0	0	-	-
Cc1noc(C)c1NC(=O)NCC[C@H]1CC[C@@H](NC(=O)c2ccc(F)cc2)[C@H](CO)O1	-	-	0	0	-	-
CCOC(=O)/C=C1\Nc2ccccc2SC1=O	0	0	0	113	0	0
CS(=O)(=O)Nc1ccc2c(c1)[C@@H]1C[C@H](CC(=O)NCc3ccccc3)O[C@@H](CO)[C@@H]1O2	-	-	0	0	-	-
CC(CCN1CCC(CN2C(=S)NCC2Cc2ccccc2)CC1)c1ccccc1 (stereo not given)	0	0	0	66	0	0
c1ccc(COc2ccc(-c3cc4nc(NCCOc5ccccc5)ccn4n3)cc2)cc1	-	-	0	43	-	0
O=C(NCCCN1CCOCC1)[C@H]1N[C@H]2c3ccc(C4=CCCC4)c(=O)n3C[C@H]2[C@@H]1CO	-	-	0	-	-	-
COc1ccc(OC)c(CCNC(=O)Cc2ccc(NC3=NC4CS(=O)(=O)CC4S3)cc2)c1 (stereo not given)	0	0	0	0	0	0
Cc1ccc(S(=O)(=O)Nc2cccc3c2O[C@@H](CN(C)C(=O)Nc2c(C)noc2C)[C@@H](C)CN([C@H](C)CO)C3=O)cc1	-	-	0	0	-	-
O=C(N/N=C/c1ccc([N+](=O)[O-])o1)c1cn(-c2ccccc2)nc1-c1ccc(Cl)cc1	0	0	0	0	112	0
CN1C(=O)c2cc(NC(=O)Nc3ccccc3F)ccc2OC[C@@H]2O[C@@H](CC(=O)NCCc3ccncc3)CC[C@@H]21	-	-	0	0	-	-
C[C@H]1CN([C@@H](C)CO)C(=O)c2cc(NS(C)(=O)=O)ccc2O[C@@H]1CN(C)C(=O)Nc1ccc(C(F)(F)F)cc1	-	-	0	0	-	-
SMILES	SR-BI uptake up	Rtt109 HAT inh	PglD inh	Env fusion inh	SR-BI HDL uptake	N-glyco inh
CSCCC(c1nc2ccccc2[nH]1)n1c(-c2ccc(C)cc2)nc2ccccc21 (stereo not given)	-	-	-	0	-	-
c1ccc(C[n+]2cccc3c4ccccc4ccc32)cc1	0	0	0	-	0	0
COc1cc2cc(C(=O)N(C)Cc3ccccc3)[nH]c2cc1OC	0	0	0	0	0	0
CC1=[N+](C)c2c(ccc3cccnc23)C1(C)C	97	0	-	0	0	0
CS(=O)(=O)Nc1ccc2c(c1)[C@@H]1C[C@H](CC(=O)N3CCc4ccccc4C3)O[C@@H](CO)[C@@H]1O2	-	-	0	0	-	-
Cc1noc(C)c1S(=O)(=O)Nc1ccc2c(c1)C(=O)N([C@H](C)CO)C[C@H](C)[C@@H](CN(C)Cc1ccc(Oc3ccccc3)cc1)O2	-	-	0	-	-	-
CCc1nnc2n1N=C(c1ccc(Br)cc1)CS2	0	0	0	0	0	0
N#Cc1c(Nc2ccccc2)s[nH]c1=O	0	111	-	0	0	0
COc1ccc(C(=O)NCCc2ccc(Cl)cc2)cc1S(=O)(=O)N1CCCCC1C (stereo not given)	0	0	0	89	0	0
Cc1cc(C)cc(-n2c(C)cc(/C=N\NC(=O)COc3cccc4cccnc34)c2C)c1	0	0	0	0	76	0
Cc1ccc(S(=O)(=O)N(C)C[C@H]2Oc3c(NC(=O)NC4CCCCC4)cccc3C(=O)N([C@@H](C)CO)C[C@@H]2C)cc1	-	-	0	0	-	-
COc1ccc(CC(=O)N(Cc2ccccc2)c2ccc(C)cc2)cc1OC	0	0	0	0	0	31
Cc1nn(C2CCS(=O)(=O)C2)c2nc(C3CC3)cc(C(=O)Nc3ccc(C(N)=O)cc3)c12 (stereo not given)	0	50.1	-	0	0	0
CCN1/C(=C/C=C/c2oc3ccc(-c4ccccc4)cc3[n+]2CC)Oc2ccc(-c3ccccc3)cc21	0	0	0	77	0	0
O=C1c2c(O)ccc(O)c2C(=O)c2c(NCCNCCO)ccc(NCCNCCO)c21	0	0	0	58	0	0
Cc1nn(C)c(C)c1/C=C/C(=O)c1ccc(Cl)cc1Cl	0	0	-	56.1	0	0
C[C@@H]1CCCCO[C@@H](CN(C)C(=O)c2ccccc2)[C@@H](C)CN([C@H](C)CO)C(=O)c2cc(NS(=O)(=O)c3ccccc3)ccc2O1	-	-	0	0	-	-
Cc1noc(C)c1NC(=O)Nc1ccc2c(c1)CC(=O)N([C@H](C)CO)C[C@@H](C)[C@H](CN(C)Cc1ccc(Oc3ccccc3)cc1)O2	-	-	0	0	-	-
Cc1ccc2c(c1)[C@H]1[C@H](CO2)[C@H](c2ccccc2)[C@]2(C)C(=O)N(CC3CCCO3)CC(=O)N12 (stereo not given in full)	0	0	0	110.0	0	0
Cc1cc(N2CCN(C(=O)OC(C)(C)C)C[C@H]2C)ccc1N1CCS(=O)(=O)CC1	-	-	-	62	-	-
CCc1ccc2[nH]c(=O)c(C(c3nnnn3Cc3ccc(OC)cc3)N3CCOCC3)cc2c1 (stereo not given)	0	0	0	78	0	0
Cc1ncoc1C(=O)NC1CCCc2c1cnn2-c1ccc(C(C)(C)C)cc1 (stereo not given)	0	0	0	56.4	0	0
C[C@@H]1CN(C(=O)OC(C)(C)C)CCN1c1ccc(N2CC[C@H](O)C2)c(C#N)c1	-	-	-	0	-	-
